Experimental findings from ChEMBL document CHEMBL3244377, “Synthesis and biochemical evaluation of nucleosides of naphthoquinone heterocycles” (J Med Chem, 1977) are described below.

Each structure is given as a SMILES string. The source made the active and inactive calls. The calls are words filed in the database; no cut-off is given here.

The target of test [1] is T1, Hypoxanthine-guanine phosphoribosyltransferase (Mus musculus) (UniProt P00493).
T1 sequence (whole entry): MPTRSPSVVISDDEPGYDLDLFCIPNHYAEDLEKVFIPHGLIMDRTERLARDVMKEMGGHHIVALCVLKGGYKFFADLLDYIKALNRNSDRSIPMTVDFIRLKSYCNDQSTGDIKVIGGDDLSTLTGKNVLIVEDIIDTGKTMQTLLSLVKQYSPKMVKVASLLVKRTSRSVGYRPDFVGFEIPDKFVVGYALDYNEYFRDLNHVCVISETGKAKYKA
The experiment in a line: Inhibition of hypoxanthine phosphoribosyltransferase in mouse Ehrlich ascites tumor cells assessed as decrease in purine nucleotide biosynthesis using [14C]hypoxanthine as substrate at 100 uM incubated for 20 mins followed by substrate addition for 60 mins by thin layer chromatography. The essentials: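 Ehrlich ascites tumor cell suspensions were preincubated 20 min with compound at 100 μM. [14C]Hypoxanthine was then added at 100 μM for a further 60 min. Cells were disrupted, and adenine and guanine nucleotides were resolved by TLC. Radioactivity in individual nucleotides of treated cells was compared with untreated cells to derive apparent purine-metabolism enzyme rates and their inhibition.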

The next test deals with Human alphaherpesvirus 1. Kind of test: Antiviral activity against Herpes simplex virus 1 by tissue culture assay. It is filed as functional, organism-based.
Another test concerns Human respirovirus 3. The experiment in a line: Antiviral activity against Parainfluenza virus 3 by tissue culture assay. It is filed as functional, organism-based.
A further test relates to Human rhinovirus A13. The experiment in a line: Antiviral activity against Rhinovirus 13 by tissue culture assay. It is filed as functional.

As for `O=C1c2ccccc2C(=O)c2[nH]cnc21`, the inhibition in test [1] came out at 82%. The result in the test on Human alphaherpesvirus 1, in the test with Human respirovirus 3 and in the test with Human rhinovirus A13 was inactive.
As to `O=C1c2ccccc2C(=O)c2[nH]ncc21`, the inhibition in test [1] was 5%. Besides, the outcome in the test on Human alphaherpesvirus 1, with Human respirovirus 3 and with Human rhinovirus A13 was inactive.
As for `O=C1c2ccccc2C(=O)c2[nH]nnc21`, the inhibition in test [1] came out at 1%. Besides, the outcome in the test with Human alphaherpesvirus 1, with Human respirovirus 3 and with Human rhinovirus A13 was inactive.
In the case of `O=C1c2ccccc2C(=O)c2nn([C@@H]3O[C@H](CO)[C@@H](O)[C@H]3O)nc21`, the inhibition in test [1] was found to be 72%. Besides, the result in the test with Human alphaherpesvirus 1, in the test with Human respirovirus 3 and in the test on Human rhinovirus A13 was inactive.
Turning to `O=C1c2ccccc2C(=O)c2c1ncn2[C@@H]1O[C@H](CO)[C@@H](O)[C@H]1O`, the inhibition in test [1] came out at 68%. For the same compound, the result with Human alphaherpesvirus 1, in the test with Human respirovirus 3 and in the test on Human rhinovirus A13 was inactive.
For `O=C1c2ccccc2C(=O)c2nn([C@@H]3O[C@H](CO)[C@@H](O)[C@H]3O)cc21`, the inhibition in test [1] was 0%. For the same compound, the result in the test on Human alphaherpesvirus 1, with Human respirovirus 3 and with Human rhinovirus A13 was inactive.

The term inhibition denotes the change of the read-out against control, counted positive when it falls.
